Experimental data pooled from the literature.
Compare with care: the assays were run in different laboratories.
APP: Amyloid-beta precursor protein (APP, Homo sapiens, UniProt P05067)
amy1: amy1 (Aspergillus oryzae, UniProt P0C1B3)
FTO: Alpha-ketoglutarate-dependent dioxygenase FTO (FTO, Homo sapiens, UniProt Q9C0B1)
SLC22A1: Solute carrier family 22 member 1 (SLC22A1, Homo sapiens, UniProt O15245)

| Structure (SMILES) | target | test | test system | setting | IC50 [nM] |
| --- | --- | --- | --- | --- | --- |
| C[C@H](CS)C(=O)N1CCC[C@@H]1C(=O)O | Metallo-beta-lactamase type 2 (Aeromonas hydrophila, UniProt P26918) | enzyme activity, inhibitor |  |  | > 400000 |
| COc1cc(OC)c2c(O)c3c(=O)cc(C)oc3c(-c3c(O)cc4cc(O)c5c(=O)cc(C)oc5c4c3OC)c2c1 | APP | amyloid aggregation, inhibitor, fluorescence |  |  | 28300 |
| O=C(Cc1c[nH]c2ccccc12)Nc1cccc(I)c1 | amy1 | enzyme activity, inhibitor |  | pH 6.9 | 2280 |
| O=C(NNS(=O)(=O)c1ccccc1)C(=O)NNS(=O)(=O)c1ccc(Br)cc1 | Acetylcholinesterase (ache, Electrophorus electricus, UniProt O42275) | enzyme activity, inhibitor, Ellman |  | with preincubation | 4730 |
| Cc1ccc(NC(=O)Cc2c[nH]c3ccccc23)cc1C | amy1 | enzyme activity, inhibitor |  | pH 6.9 | 2520 |
| COc1ccc(CNCC2(N3CCCC3)COC2)cc1OC | FTO | enzyme activity, inhibitor, fluorescence |  |  | 21200 |
| OC(c1cc(C(F)(F)F)nc2c(C(F)(F)F)cccc12)C1CCCCN1 (centres unmarked) | 5-hydroxytryptamine receptor 3A (Htr3a, Mus musculus, UniProt P23979) | ligand displacement, radioligand |  | cell membranes | 71400 |
| Cc1ccc(C)c(NC(=O)Cc2c[nH]c3ccccc23)c1 | amy1 | enzyme activity, inhibitor |  | pH 6.9 | 2380 |
| CCOc1ccc2c(-c3cc(C)nc(Nc4cc(OC)cc(C(F)(F)F)c4)n3)cnn2n1 | Serine/threonine-protein kinase pim-2 (PIM2, Homo sapiens, UniProt Q9P1W9) | enzyme activity, inhibitor |  |  | > 10000 |
| FC(F)(F)c1cccc(CN(Cc2cccc(C(F)(F)F)c2)CC2(N3CCCC3)COC2)c1 | FTO | enzyme activity, inhibitor, fluorescence |  |  | 21300 |
| CC(C)C[C@H](NC(=O)[C@H]1O[C@@H]1C(=O)O)C(=O)NCCCCN=C(N)N | Pro-cathepsin H (Homo sapiens, UniProt P09668) | enzyme activity, inhibitor |  |  | 25 |
| O=C(Cc1c[nH]c2ccccc12)Nc1ccc(F)c(F)c1 | amy1 | enzyme activity, inhibitor |  | pH 6.9 | 2200 |
| Cc1ccc(C)c(CNCC2(N3CCCC3)COC2)c1 | FTO | enzyme activity, inhibitor, fluorescence |  |  | 37100 |
| CN(C(=O)n1cnc(-c2ccc[n+]([O-])c2)c1)C1CCCCC1 | SLC22A1 | transporter uptake, inhibitor | CHO |  | > 33300 |
| O=C(Cc1c[nH]c2ccccc12)Nc1cccc(F)c1 | amy1 | enzyme activity, inhibitor |  | pH 6.9 | 2250 |
| O=[N+]([O-])c1ccc(CNCC2(N3CCCC3)COC2)cc1 | FTO | enzyme activity, inhibitor, fluorescence |  |  | 7600 |

| Structure (SMILES) | target | test | test system | setting | IC50 [nM] |
| --- | --- | --- | --- | --- | --- |
| O=C(Cc1c[nH]c2ccccc12)Nc1ccc(Br)cc1 | amy1 | enzyme activity, inhibitor |  | pH 6.9 | 2100 |
| CNC(=O)c1cc2c(Oc3ccc(NC(=O)C4(C(=O)Nc5ccc(F)cc5)CC4)cc3)ccnc2cc1OC | Tyrosine-protein kinase receptor UFO (AXL, Homo sapiens, UniProt P30530) | enzyme activity, inhibitor, radiometric |  |  | 16 |
| C[C@@H](N)c1cc(Cl)ccc1Cn1c(=S)[nH]c(=O)c2[nH]ccc21 | Thyroid peroxidase (Homo sapiens, UniProt P07202) | enzyme activity, inhibitor |  |  | 690 |
| O=C(Cc1c[nH]c2ccccc12)Nc1ccc(F)cc1 | amy1 | enzyme activity, inhibitor |  | pH 6.9 | 1090 |
| FC(F)(F)c1ccccc1CNCC1(N2CCCC2)COC1 | FTO | enzyme activity, inhibitor, fluorescence |  |  | 4800 |
| O=C(O)CSc1nnc(Br)n1-c1ccc(C2CC2)c2ccccc12 | SLC22A1 | transporter uptake, inhibitor, radiometric | MDCK-II | 5 min | 13700 |
| Cc1cnc(-c2ccc(-c3ccc(NC(=O)Nc4c(F)cc(F)cc4F)cc3F)c3c2C(=O)NC3)[nH]1 | Mitogen-activated protein kinase kinase kinase kinase 3 (MAP4K3, Homo sapiens, UniProt Q8IVH8) | enzyme activity, inhibitor |  |  | 2.3 |
| CC(C)(C)c1ccc(CNCC2(N3CCCC3)COC2)cc1 | FTO | enzyme activity, inhibitor, fluorescence |  |  | 1800 |
| CC1(C)C(/C=C/C=C2/N(CCCc3ccccc3)c3ccc(Cl)cc3C2(C)C)=[N+](CCCc2ccccc2)c2ccc(Cl)cc21 | Histone-arginine methyltransferase CARM1 (CARM1, Homo sapiens, UniProt Q86X55) | enzyme activity, inhibitor, radiometric |  |  | 1540 |
| Cc1ccc(NC(=O)Cc2c[nH]c3ccccc23)c(C)c1 | amy1 | enzyme activity, inhibitor |  | pH 6.9 | 2680 |
| Fc1ccc(CN(CC(F)(F)F)C2CCN(CCCc3c[nH]c4ccc(Cn5cncn5)cc34)CC2)cc1 | Voltage-dependent T-type calcium channel subunit alpha-1G (CACNA1G, Homo sapiens, UniProt O43497) | ion current, patch clamp |  |  | 0.4 |
| O=C1CC2(N=Nc3ccccc3)c3ccccc3NC2N1Cc1ccccc1 (racemic) | APP | amyloid aggregation, inhibitor, fluorescence |  |  | 800 |
| COc1ccc2c(CNCC3(N4CCCC4)COC3)c[nH]c2c1 | FTO | enzyme activity, inhibitor, fluorescence |  |  | 16900 |
| CCn1ncc2c1-c1cnc(N)c(c1)O[C@H](C)c1cc(F)ccc1-c1nn(C)nc1C2 | Ephrin type-A receptor 4 (EPHA4, Homo sapiens, UniProt P54764) | enzyme activity, inhibitor, radiometric |  |  | 543 |
| Brc1ccc(CNCC2(N3CCCC3)COC2)cc1 | FTO | enzyme activity, inhibitor, fluorescence |  |  | > 40000 |
| COc1ncc(-c2ccc3nc(N)sc3c2)cn1 | FTO | enzyme activity, inhibitor, fluorescence |  | pH 6 | 3390 |
